Measured values as given in paper PMC6398930 (Bioorganic & medicinal chemistry letters, 2019).

Experiments:
[1] = Intrinsic and predicted hepatic clearance in human liver microsomes; format: in vitro ADME
Method in brief: (§1)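 Part of an outsourced Tier 1 in vitro DMPK panel. Intrinsic clearance was measured in liver microsomes from the species named in each line and scaled. Predicted hepatic clearance was derived from the same microsomal experiments.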

[2] = Intrinsic and predicted hepatic clearance in mouse liver microsomes; format: in vitro ADME; conditions: for CLint scaled / Predicted hepatic clearance mCLHEP: mouse, liver microsomes
Method in brief: as §1

GIRK1/2 = target: T1, GIRK1/2 (Homo sapiens, UniProt P48051+P48549); assay: Thallium flux assay, GIRK1/2 expressing HEK293 cells; format: cell-based; conditions: for Loss of GIRK1/2 potency/activity relative to 15a: compared with parent amide/phenyl compound 15a; for Selectivity GIRK1/2 vs GIRK1/4 (in words): thallium flux
T1 sequence (P48549 1-501): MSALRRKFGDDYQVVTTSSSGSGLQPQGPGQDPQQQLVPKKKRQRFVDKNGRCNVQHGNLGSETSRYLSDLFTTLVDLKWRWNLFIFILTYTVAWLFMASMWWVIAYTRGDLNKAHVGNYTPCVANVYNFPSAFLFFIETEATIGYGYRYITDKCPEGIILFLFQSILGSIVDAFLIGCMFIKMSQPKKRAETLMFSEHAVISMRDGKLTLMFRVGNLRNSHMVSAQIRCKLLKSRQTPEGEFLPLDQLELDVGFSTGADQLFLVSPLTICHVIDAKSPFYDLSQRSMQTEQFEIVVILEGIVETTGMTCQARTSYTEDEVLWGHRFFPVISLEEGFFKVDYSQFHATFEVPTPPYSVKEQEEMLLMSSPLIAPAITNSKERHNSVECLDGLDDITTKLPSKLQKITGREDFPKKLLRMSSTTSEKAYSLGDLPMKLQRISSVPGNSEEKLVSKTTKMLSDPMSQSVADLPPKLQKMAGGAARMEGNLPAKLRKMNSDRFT
T1 sequence (P48051 1-423): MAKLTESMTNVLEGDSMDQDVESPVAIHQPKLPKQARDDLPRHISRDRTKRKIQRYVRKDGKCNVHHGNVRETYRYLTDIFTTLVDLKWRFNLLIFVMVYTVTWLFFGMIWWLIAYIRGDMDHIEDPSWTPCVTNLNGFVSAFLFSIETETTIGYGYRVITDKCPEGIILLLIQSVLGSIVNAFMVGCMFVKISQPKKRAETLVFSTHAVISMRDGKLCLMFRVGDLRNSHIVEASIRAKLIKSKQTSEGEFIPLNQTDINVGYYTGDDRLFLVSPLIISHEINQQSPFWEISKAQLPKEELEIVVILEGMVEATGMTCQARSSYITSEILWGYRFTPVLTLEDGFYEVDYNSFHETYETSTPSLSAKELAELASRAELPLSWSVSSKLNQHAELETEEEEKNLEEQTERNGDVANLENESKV

[3] = Plasma unbound fraction, mouse plasma; format: in vitro ADME
[4] = Stability in Human Liver S9 fractions; format: in vitro ADME

| SMILES | CLint scaled ([1]; human, liver microsomes) [mL/min/kg] | CLint scaled [2] [mL/min/kg] | further results |
| --- | --- | --- | --- |
| Cc1cc(NC(=O)Cn2nnc(-c3ccccc3)n2)n(C2CCCCC2)n1 [15a] | 186 | 2920 | – |
| Cc1cc(NC(=S)Cn2nnc(-c3ccccc3)n2)n(C2CCCCC2)n1 [15b] | 346 | > 5930 | Loss of GIRK1/2 potency/activity relative to 15a (GIRK1/2): ~7 fold; Predicted hepatic clearance mCLHEP [2]: >88.7 mL/min/kg; Recovery in mouse plasma (in words) [3]: poor recovery |
| Cc1cc(NC(=O)Cn2nnc(-c3ccccc3)n2)n(C2CCC(F)(F)CC2)n1 [15d] | 77.3 | 723 | – |
| Cc1cc(NC(=O)Cn2nnc(-c3ccccc3)n2)n(C2CCS(=O)(=O)C2)n1 (stereo not shown) [15k] | < 23.1 | < 49.5 | Stability in human liver microsomes (in words) [1]: stable; Predicted hepatic clearance hCLHEP ([1]; human, liver microsomes): <10.7 mL/min/kg; Stability in mouse liver microsomes (in words) [2]: stable; Predicted hepatic clearance mCLHEP [2]: <31.9 mL/min/kg; Stability in human S9 fractions (in words) [4]: stable; CLHEP in Human Liver S9 fractions ([4]; human liver S9): <1.0 mL/min/kg; CLint scaled ([4]; human, liver S9 fractions): 2.6 mL/min/kg |
| Cc1cc(NC(=O)Cn2nnc(-c3ccccc3)n2)n(CC2CCCCC2)n1 [15q] | 753 | > 5930 | Selectivity GIRK1/2 vs GIRK1/4 (in words) (GIRK1/2): lost selectivity between GIRK1/2 and GIRK1/4 |
| Cc1cc(NC(=O)Cn2nnc(-c3cccnc3)n2)n(C2CCCCC2)n1 [16a] | – | – | Loss of GIRK1/2 potency/activity relative to 15a (GIRK1/2): > 20 fold |
| Cc1cc(NC(=O)Cn2nnc(-c3ccccn3)n2)n(C2CCCCC2)n1 [16b] | – | – | Loss of GIRK1/2 potency/activity relative to 15a (GIRK1/2): > 20 fold |
| Cc1cc(NC(=O)Cn2ccc(-c3ccccc3)n2)n(C2CCCCC2)n1 [17e] | – | – | GIRK1/2 potency, fold less potent than 17f (GIRK1/2; 17e vs 17f): ~ 8 fold |
| Cc1cc(NC(=O)Nc2ccc(F)c(F)c2)n(Cc2ccccc2)n1 [compound 1, reference compound] | – | – | Selectivity GIRK1/2 vs GIRK1/4 (in words) (GIRK1/2): activate GIRK1/2 preferentially over GIRK1/4 |

The next lines start with results.

| CLint scaled ([1]; human, liver microsomes) [mL/min/kg] | CLint scaled [2] [mL/min/kg] | SMILES | further results |
| --- | --- | --- | --- |
| 99.9 | 489 | Cc1cc(NC(=O)Cn2nnc(-c3ccc(Cl)c(Cl)c3)n2)n(C2CCCCC2)n1 [16d] | – |
| 162 | 2710 | Cc1cc(NC(=O)Cn2nnc(-c3cccc(F)c3)n2)n(C2CCCCC2)n1 [16g] | Selectivity GIRK1/2 vs GIRK1/4 (in words) (GIRK1/2): more selective for GIRK1/2 vs. GIRK1/4 |
| 54.6 | 596 | Cc1cc(NC(=O)Cn2cc(-c3ccccc3)nn2)n(C2CCCCC2)n1 [17a] | – |
| 209 | 3490 | Cc1cc(NC(=O)Cn2nncc2-c2ccccc2)n(C2CCCCC2)n1 [17b] | – |
